MEKK2mut PB1 HTS = signal of MEK5 binding to mutant human MEKK2 PB1 domain; bead flow cytometry, Alexa488-MEK5 binding to MEKK2 mutant; percent response, % at 10 µM; hit rate 0.35% among 290,000; in the data active = percent response above about 24%, passing the limit was not always enough
UBC13 polyUb = blocks human UBC13 polyubiquitin chain formation. AID 485273. hit rate 0.47% among 330,000. inhibition, % at 20 µM. TR-FRET. P61088; in the data active = inhibition above about 45%, passing the limit was not always enough; inconclusive = no clear call, values can overlap the other calls
MEKK3 PB1 HTS = raises or lowers MEK5 binding to the human MEKK3 PB1 domain; Q99759; bead-based flow cytometry, Alexa488-MEK5 binding to MEKK3; actives lie on both sides; 0 = blocked by unlabeled MEK5, 100 = vehicle; binding response (% of control), % at 10 µM; hit rate 1.4% among 290,000;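 active = binding response more than 3 SD above or below the average of its plate-row segment, actives on both sides; inconclusive = wells at one plate position flagged as instrument error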;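 note: Alexa488 bead fluorescence after subtracting the streptavidin-only scavenger bead signal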
UCH37 inh = human UCH37 deubiquitinating enzyme inhibition; inhibition, % (test concentration not listed); purified proteasome/UCH37, Ub-AMC cleavage fluorescence; AID 588478; hit rate 0.33% among 330,000; Q9Y5K5;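 active = mean inhibition over replicate wells above about 20%, limit read from the data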;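 note: 0% = compound-free wells with enzyme and 100% = wells lacking proteasome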
Target sequence (Q9Y5K5 whole entry, looked up): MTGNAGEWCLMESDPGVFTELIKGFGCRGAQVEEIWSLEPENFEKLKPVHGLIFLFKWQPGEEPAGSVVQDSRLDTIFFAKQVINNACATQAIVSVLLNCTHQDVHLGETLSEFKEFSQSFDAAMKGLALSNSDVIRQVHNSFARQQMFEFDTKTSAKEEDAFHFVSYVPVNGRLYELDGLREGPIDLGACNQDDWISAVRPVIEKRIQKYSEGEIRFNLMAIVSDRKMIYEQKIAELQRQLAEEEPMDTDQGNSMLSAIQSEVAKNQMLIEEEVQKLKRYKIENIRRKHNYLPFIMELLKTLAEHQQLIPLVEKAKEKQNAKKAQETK
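Schedule: 30 min plus 25 min, room temperature / Material: human UCH37 within purified proteasomes / Technique: AMC fluorescence intensity at 355/460 nm / Buffer or medium: pH 7.4 Tris-HCl (50 mM) with ovalbumin, ATP-MgCl2, DTT / Controls: wells without proteasome as full block, compound-free enzyme plus substrate as uninhibited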
Apaf1 inhib = inhibitors of human Apaf-1 apoptosome; hit rate 0.71% among 330,000; reconstituted apoptosome caspase-3 activity, DEVD-Rh110 fluorescence; O14727; inhibition, % at 20 µM; active = inhibition of at least 40% at 20 µM;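 note: plate controls were DMSO wells for no effect and DEVD-CHO caspase inhibitor wells for full effect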
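Material: biochemical Apaf-1 apoptosome reconstitution. Medium: Hepes buffer, pH 7.5. Also added: cytochrome c activation, bis-DEVD rhodamine 110 substrate. Timing: 30 min compound preincubation, 50 min activation, room temperature. Measured by: rhodamine 110 fluorescence at Ex 480/Em 540 nm.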
MEKK2 WT-MEK5 = raises or lowers MEK5 binding to wildtype human MEKK2 PB1 domain | Q9Y2U5 | bead flow cytometry, Alexa488-MEK5 binding to MEKK2 WT; actives lie on both sides | binding response (% of control), % at 10 µM | hit rate 1.1% among 290,000 | AID 1531; in the data active = binding response below about 67% or above about 130%; inconclusive = no clear call, values can overlap the other calls; inactive = in between
Casp3 counter = inhibits human caspase-3 in UBC13 counter-screen | shares compounds with UBC13 polyUb | Recombinant caspase-3, Caspase-Glo 3/7 luminescence, 60 min | inhibition, % at 20 µM | hit rate 4% among 1,400;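 active = mean inhibition across replicates above about 26%, limit read from the data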;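 note: plate controls were DMSO with caspase-3 for no effect and DMSO wells lacking enzyme for full effect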
Target sequence (P42574 whole entry, looked up): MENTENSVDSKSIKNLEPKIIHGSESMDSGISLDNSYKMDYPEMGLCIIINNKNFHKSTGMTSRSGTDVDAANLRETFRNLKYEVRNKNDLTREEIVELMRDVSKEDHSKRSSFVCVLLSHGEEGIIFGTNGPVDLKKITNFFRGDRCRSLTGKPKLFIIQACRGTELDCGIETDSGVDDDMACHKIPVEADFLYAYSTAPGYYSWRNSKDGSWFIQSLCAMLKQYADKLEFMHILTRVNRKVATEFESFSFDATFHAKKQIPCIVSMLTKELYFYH
UBC13 confirm = confirmation of human UBC13 polyubiquitin inhibitors | AID 488859 | inhibition, % at 10 µM | shares compounds with UBC13 polyUb | hit rate 68% among 1,400 | UBC13 polyubiquitination, TR-FRET, biochemical; in the data active = inhibition above about 45%; inconclusive = no clear call, values can overlap the other calls
Apaf-1 inh conf = confirmation of Apaf-1 inhibitors; shares compounds with Apaf1 inhib; reconstituted apoptosome, caspase-3 DEVD-Rh110 fluorescence; inhibition, % at 20 µM; hit rate 25% among 1,800; AID 504614;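 active = mean inhibition of at least 40% at 20 µM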;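 note: plate controls were DMSO wells for no effect and DEVD-CHO caspase inhibitor control wells for full effect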
Rh110 interf inh = counter-screen for Apaf-1 inhibitors: fluorescence interference; Rh110 fluorescence interference, quenched caspase reaction; activation (fluorescence interference), % at 20 µM; 1,800 tested, under 10 active; shares compounds with Apaf1 inhib;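 active = signal rise of 40% or more at 20 µM, treated as a fluorescence artifact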
Apaf1 inh interf = counter-screen for Apaf-1 inhibitors: fluorescence interference, dose response. shares compounds with Apaf1 inhib. fluorescence interference counterscreen, Apaf-1 assay format. IC50, µM. 460 tested, under 10 active; call rule not given here
Numbers without * were called inactive. In the library only some 3% were active in any assay of this set; here they are far more common.

Screening FC(F)(F)c1ccc(Cl)c(-n2c(-c3cc(C4CC4)[nH]n3)n[nH]c2=S)c1 returned MEKK2mut PB1 HTS -5.0, UBC13 polyUb -9.0, MEKK3 PB1 HTS 95.0, UCH37 inh 6.3, Apaf1 inhib -1.6 and MEKK2 WT-MEK5 96.0.
For Oc1ccc(C[C@@H]2CNCCN2CCC23CC4CC(CC(C4)C2)C3)cc1 the results were UBC13 polyUb 58.1*, UCH37 inh -0.6, Apaf1 inhib 47.0*, Casp3 counter -3.3, UBC13 confirm 24.7, Apaf-1 inh conf 1.5 and Rh110 interf inh 5.1.
CC(=O)Oc1ccccc1C1OC(=O)c2ccccc2N1C(C)=O (stereo not given) was read as MEKK2mut PB1 HTS -5.0, UBC13 polyUb -6.0, MEKK3 PB1 HTS 99.0, UCH37 inh -2.4, Apaf1 inhib 3.1 and MEKK2 WT-MEK5 93.0.
O=C(CNC(=O)c1ccco1)NCc1nc2ccccc2[nH]1 was read as MEKK2mut PB1 HTS 7.0, UBC13 polyUb 1.1, MEKK3 PB1 HTS 104.0, UCH37 inh 4.8, Apaf1 inhib 1.1 and MEKK2 WT-MEK5 108.0.
Screening CCCCCCCCCCCCC/C=C/[C@@H](O)[C@@H](N)CO returned UBC13 polyUb 107.8*, UCH37 inh -1.7, Apaf1 inhib 79.2*, Casp3 counter -3.3, UBC13 confirm 114.2*, Apaf-1 inh conf 37.2 and Rh110 interf inh 18.2.
`Cn1c(=O)c2c(ncn2CCCc2ccccc2)n(C)c1=O` gave MEKK2mut PB1 HTS -1.0, UBC13 polyUb -0.3, MEKK3 PB1 HTS 98.0, UCH37 inh 1.8, Apaf1 inhib 7.3 and MEKK2 WT-MEK5 96.0.
`CC(C)C[C@H]1CN=C(Nc2ccccc2)N1CC1CCC(C(C)(C)C)CC1` (stereo not given in full) gave UBC13 polyUb 86.9*, UCH37 inh 4.2, Apaf1 inhib 56.0*, Casp3 counter -2.4, UBC13 confirm 72.9*, Apaf-1 inh conf 23.1 and Rh110 interf inh 14.3.
Screening OCCN1CCN(CC/C=C2/c3ccccc3Sc3ccc(Cl)cc32)CC1 returned UBC13 polyUb 74.5*, UCH37 inh 3.6, Apaf1 inhib 43.4*, Casp3 counter 4.4, UBC13 confirm 60.1*, Apaf-1 inh conf 12.2 and Rh110 interf inh 5.8.
Screening O=C(O)c1cccc(Nc2nc(-c3ccccc3)nc3ccccc23)c1 returned MEKK2mut PB1 HTS 1.0, UBC13 polyUb 12.7, MEKK3 PB1 HTS 104.0, UCH37 inh -9.3, Apaf1 inhib 1.2 and MEKK2 WT-MEK5 102.0.
Screening Cc1ccc2nc(N(CCCN(C)C)C(=O)c3ccc(S(=O)(=O)N4CCc5ccccc5C4)cc3)sc2c1 returned MEKK2mut PB1 HTS 55.0*, UBC13 polyUb 77.8*, MEKK3 PB1 HTS 113.0, Apaf1 inhib 53.0*, MEKK2 WT-MEK5 223.0*, Casp3 counter -6.0, UBC13 confirm 110.1*, Apaf-1 inh conf 19.6 and Rh110 interf inh 6.6.
Nn1c(SCC(=O)Nc2ccc3c(c2)OCCO3)nnc1-c1ccncc1 was read as MEKK2mut PB1 HTS -4.0, UBC13 polyUb -3.0, MEKK3 PB1 HTS 98.0, UCH37 inh 1.5, Apaf1 inhib 1.5 and MEKK2 WT-MEK5 99.0.
`CCOC(=O)C1=C(C)Nc2nc3ccccc3n2C1c1ccc(O)cc1` (stereo not given) gave MEKK2mut PB1 HTS 6.0, UBC13 polyUb -6.0, MEKK3 PB1 HTS 100.0, UCH37 inh -7.0, Apaf1 inhib -10.1 and MEKK2 WT-MEK5 98.0.
For NC1=NC[C@H](c2ccccc2)N1CCc1cc(C(F)(F)F)cc(C(F)(F)F)c1 the results were MEKK2mut PB1 HTS 10.0, UBC13 polyUb 80.4*, MEKK3 PB1 HTS 110.0, UCH37 inh -0.9, Apaf1 inhib 54.3*, MEKK2 WT-MEK5 106.0, Casp3 counter -2.4, UBC13 confirm 53.0*, Apaf-1 inh conf 29.8 and Rh110 interf inh 7.6.
CC[C@@H](C)[C@@H]1CN([C@@H](CN2CCC[C@H]2CN2C(N)=NC[C@H]2C(C)C)C(C)C)C(=N)N1CCc1ccc(Cl)c(Cl)c1 was read as UBC13 polyUb 75.0*, UCH37 inh 3.8, Apaf1 inhib 51.0*, Casp3 counter -2.4, UBC13 confirm 61.3*, Apaf-1 inh conf 15.8 and Rh110 interf inh 6.0.
`COC(=O)C1=C(C)N(Cc2ccccc2)C(=NCc2cccc(C(F)(F)F)c2)N[C@H]1c1cccc(C(F)(F)F)c1` gave UBC13 polyUb 89.6*, UCH37 inh 2.0, Apaf1 inhib 74.5*, Casp3 counter 3.8, UBC13 confirm 94.1*, Apaf-1 inh conf 33.5 and Rh110 interf inh 12.3.
`Cc1nnc(SCC(=O)NC2CCCc3ccccc32)n1-c1ccccc1` (stereo not given) gave MEKK2mut PB1 HTS 0.0, UBC13 polyUb 5.3, MEKK3 PB1 HTS 97.0, UCH37 inh 5.3, Apaf1 inhib -4.7 and MEKK2 WT-MEK5 98.0.
`O=C(CCCCn1c(=O)c2ccccc2n(Cc2ccccc2F)c1=O)NC1CCN(Cc2ccccc2)CC1` gave MEKK2mut PB1 HTS 3.0, UBC13 polyUb 99.7*, MEKK3 PB1 HTS 111.0, UCH37 inh 5.9, Apaf1 inhib 3.5, MEKK2 WT-MEK5 132.0, Casp3 counter -0.3 and UBC13 confirm 106.9*.
CCOc1ccc(S(=O)(=O)Nc2cccc(C(=O)N3CCN(c4cccc(OC)c4)CC3)c2)cc1 was read as UBC13 polyUb -6.0, UCH37 inh 1.5 and Apaf1 inhib 24.6.
Screening Cc1ccc(C(=O)CSC2=C(C#N)C(c3ccco3)CC(=O)N2)c(C)c1 (stereo not given) returned MEKK2mut PB1 HTS -2.0, UBC13 polyUb -4.2, MEKK3 PB1 HTS 108.0, UCH37 inh 5.4, Apaf1 inhib 13.3 and MEKK2 WT-MEK5 104.0.
COc1ccccc1NC(=O)COc1ccc(C(=O)NCc2ccccc2)cc1OC was read as UBC13 polyUb 69.7*, UCH37 inh -0.7, Apaf1 inhib 11.8, Casp3 counter -3.4 and UBC13 confirm 74.6*.

Compound activity deposited in PubChem BioAssay by several laboratories.
